Laboratory results: paper PMC4378865 (Journal of biomolecular screening, 2014)

Key:
T. brucei MetRS [1] = molecular target: T1, T. brucei MetRS (Trypanosoma brucei brucei, UniProt Q38C91); assay: Aminoacylation assay, incorporation of [3H]L-methionine into tRNA; format: biochemical
T1 sequence (Q38C91 1-773): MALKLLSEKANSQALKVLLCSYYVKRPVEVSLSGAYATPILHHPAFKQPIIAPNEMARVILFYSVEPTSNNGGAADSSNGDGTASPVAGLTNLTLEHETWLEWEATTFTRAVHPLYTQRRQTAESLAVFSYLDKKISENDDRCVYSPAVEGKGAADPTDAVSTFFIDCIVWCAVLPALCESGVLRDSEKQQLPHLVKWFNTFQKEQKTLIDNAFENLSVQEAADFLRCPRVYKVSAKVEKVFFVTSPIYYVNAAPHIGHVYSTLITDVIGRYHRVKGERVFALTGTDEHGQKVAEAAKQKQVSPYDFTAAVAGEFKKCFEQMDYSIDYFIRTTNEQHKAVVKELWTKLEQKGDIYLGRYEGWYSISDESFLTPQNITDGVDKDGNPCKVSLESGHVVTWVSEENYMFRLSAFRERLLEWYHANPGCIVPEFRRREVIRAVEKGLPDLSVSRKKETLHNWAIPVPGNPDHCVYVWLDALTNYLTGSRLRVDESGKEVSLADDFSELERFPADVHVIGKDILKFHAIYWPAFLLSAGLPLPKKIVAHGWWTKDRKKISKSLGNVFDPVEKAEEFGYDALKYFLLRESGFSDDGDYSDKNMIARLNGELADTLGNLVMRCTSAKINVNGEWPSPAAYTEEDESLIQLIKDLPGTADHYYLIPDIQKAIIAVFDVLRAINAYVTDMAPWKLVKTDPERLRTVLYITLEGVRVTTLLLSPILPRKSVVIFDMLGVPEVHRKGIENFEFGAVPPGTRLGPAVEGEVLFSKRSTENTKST

Jurkat cells = assay: Jurkat cell cytotoxicity counterscreen; format: cell-based
Outline: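 Jurkat E6.1 suspension cells grown in RPMI-1640 with 10% dialyzed FBS, NEAA, pyruvate, HEPES, glutamine and antibiotic-antimycotic at 37 °C, 5% CO₂. CellTiter-Glo added, 10 min RT, then luminescence read. Tested in triplicate. Data normalized per plate: 8 µM doxorubicin as high control, DMSO as low control.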

T. brucei MetRS [2] = molecular target: T1, T. brucei MetRS; assay: Orthogonal fluorescence polarization AMP production assay; format: biochemical
Outline: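 Concentration-response was run in triplicate as a 10-point serial dilution from 120 µM. AMP was detected by FP with a Transcreener AMP²/GMP² reagent (Cy5, excitation 620 nm, emission 688 nm), with FP = (S − P)/(P + S). Percent inhibition was normalized per plate between DMSO-only wells and wells with 1.5 µM reference inhibitor.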

[3] = cited from earlier work
T. brucei MetRS [4] = molecular target: T1, T. brucei MetRS; assay: Luminescence; format: biochemical
T. brucei MetRS [5] = molecular target: T1, T. brucei MetRS; conditions: formerly shown; cited from earlier work
[6] = molecular target: T2, human mitochondrial MetRS (Homo sapiens, UniProt Q96GW9); assay: Aminoacylation assay, selectivity counterscreen; format: biochemical
T2 sequence (Q96GW9 30-593): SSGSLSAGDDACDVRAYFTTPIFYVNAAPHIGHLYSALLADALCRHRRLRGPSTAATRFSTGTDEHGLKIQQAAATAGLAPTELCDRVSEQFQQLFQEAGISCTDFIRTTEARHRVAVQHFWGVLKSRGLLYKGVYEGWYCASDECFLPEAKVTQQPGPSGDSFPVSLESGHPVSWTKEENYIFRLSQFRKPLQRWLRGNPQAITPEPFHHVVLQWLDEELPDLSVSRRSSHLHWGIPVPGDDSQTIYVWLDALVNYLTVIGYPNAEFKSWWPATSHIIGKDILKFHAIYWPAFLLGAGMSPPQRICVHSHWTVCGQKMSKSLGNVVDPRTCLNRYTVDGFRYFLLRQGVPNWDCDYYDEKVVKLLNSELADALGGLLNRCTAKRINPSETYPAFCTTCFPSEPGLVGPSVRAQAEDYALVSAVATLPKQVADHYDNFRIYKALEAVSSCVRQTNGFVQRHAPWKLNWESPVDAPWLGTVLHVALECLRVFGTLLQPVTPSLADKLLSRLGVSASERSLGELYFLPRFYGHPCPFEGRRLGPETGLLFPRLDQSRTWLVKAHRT

[7] = fluorescence polarization assay
[8] = luminescence ATP depletion assay, 1536-well

Question: With `O=C(CN1CCSC1=NCc1ccccc1)c1ccc(Cl)c(Cl)c1` [CID 4656759] as the molecule, how does the “% inhibition” value (T. brucei MetRS [1]) read?
Answer: 28%

Question: With `O=C(CCCSc1ccc(Cl)cc1)Nc1ccccc1O` [CID 16312830] as the molecule, how does the “activity in the Jurkat cytotoxicity assay” value (Jurkat cells; dose response, highest dilution 83.3 M) read?
Answer: activity

Question: Which results are given for `Oc1cc(NCCCNCc2cc(Cl)cc(Cl)c2)nc2ccccc12` [CID 18353708, 2-((3-((3,5-dichlorobenzyl)amino)propyl)amino)quinolin-4(1H)-one, reference compound]?
Answer: IC50 (T. brucei MetRS [2]): 30.3 ± 4.81 nM; Hill slope (T. brucei MetRS [2]; fluorescence polarization assay, N=3): 4.34 ± 0.17; bioavailability [3]: poor bioavailability; IC50 (T. brucei MetRS [4]): 24.2 ± 2.74 nM; Hill slope (T. brucei MetRS [4]; luminescence ATP depletion assay, N=11): 4.41 ± 0.56; inhibition of T. brucei MetRS (T. brucei MetRS [5]): sub-micromolar inhibition

Question: Which “activity in fluorescence polarization assay” value (T. brucei MetRS [2]; dose response curve) does the source give for `Cn1nc(C(F)(F)F)c(-c2cccc(C(F)(F)F)c2)c1NC(=O)Nc1ccc(F)cc1` [CID 2810697] here?
Answer: inactivity

Question: With `CN(Cc1cc(Cl)cc(Cl)c1)[C@H]1C[C@H]2c3[nH]c4ccccc4c3CCN2C(=O)[C@H]1CO` [CID 46902334] as the molecule, how does the “% inhibition” value ([6]; at 1, human mitochondrial MetRS) read?
Answer: 14.3%

Question: What about the “% inhibition” value ([6]; at 10, human mitochondrial MetRS) of the same molecule?
Answer: 80.3%

Question: With `O=C(Cn1cc(C(=O)C(=O)N2CCOCC2)c2ccccc21)Nc1cccc(C(F)(F)F)c1` [CID 2973195] as the molecule, how does the IC50 (T. brucei MetRS [2]; [7]) read?
Answer: 292 nM

Question: And the pIC50 (T. brucei MetRS [2]; [7])?
Answer: 6.53

Question: What about the IC50 (Jurkat cells; Jurkat cytotoxicity assay) of the same molecule?
Answer: > 83000 nM

Question: And the pIC50 (Jurkat cells; Jurkat cytotoxicity assay)?
Answer: < 4.08

Question: What about the IC50 (T. brucei MetRS [4]; [8]) of the same molecule?
Answer: 171 nM

Question: And the pIC50 (T. brucei MetRS [4]; [8])?
Answer: 6.77

Question: Which IC50 (T. brucei MetRS [4]; [8]) does the source give for `COc1cccc(NC(=O)CSc2nnc3c(n2)[nH]c2ccc(C)cc23)c1` [CID 24793614] here?
Answer: 44 nM
